One experiment concerns MDA-MB-468. Description: Cytotoxicity against human MDA-MB-468 cells assessed as decrease in cell viability after 120 hrs by MTS assay. It counts as functional, cell-based. Particulars: MDA-MB-468, 120 h. In general terms: Tetrazolium dyes change colour on reduction, which living cells bring about.
The subject of a further experiment is MDA-MB-436. Description: Cytotoxicity against human MDA-MB-436 cells assessed as decrease in cell viability after 120 hrs by MTS assay. Type of experiment: functional, cell-based. The conditions noted are these: MDA-MB-436, 120 h.
The subject of the next experiment is Hs-578T. Description: Cytotoxicity against human Hs578T cells assessed as decrease in cell viability after 120 hrs by MTS assay. It counts as functional, cell-based.
The test system of another experiment is SUM-159-PT. Description: Cytotoxicity against human SUM159PT cells assessed as decrease in cell viability after 120 hrs by MTS assay. Type of experiment: functional, cell-based.
Experiment [1] relates to MDA-MB-231. Description: Cytotoxicity against human MDA-MB-231 cells assessed as decrease in cell viability at 10 uM in presence of 6-Gy gamma-irradiation measured up to 120 hrs by CellTiter96 AQueous one solution cell proliferation assay. It counts as functional, cell-based. A digest of the protocol:
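MDA-MB-231 cells given 10 μM compound with or without 6 Gy irradiation; proliferation followed over a 120 h time course and expressed as mean % proliferation from 3 independent experiments; area under the curve calculated from the proliferation data.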

In another experiment the test system is MCF-10A. Description: Cytotoxicity against human MCF10A cells assessed as decrease in cell viability after 120 hrs by MTS assay. Type of experiment: cell-based.
In a further experiment the test system is BT-549. Description: Cytotoxicity against human BT549 cells assessed as decrease in cell viability after 120 hrs by MTS assay. Type of experiment: functional, cell-based. The conditions noted are these: BT-549, 120 h.
In the next experiment the test system is HCC1937. Description: Cytotoxicity against human HCC1937 cells assessed as decrease in cell viability after 120 hrs by MTS assay. It counts as functional, cell-based. Particulars: HCC1937, 120 h.
The test system of experiment [2] is MDA-MB-231. Description: Cytotoxicity against human MDA-MB-231 cells assessed as decrease in cell viability after 120 hrs by MTS assay. It counts as functional, cell-based. The conditions noted are these: MDA-MB-231, 120 h.
The target in experiment [3] is T1, DNA repair protein RAD51 homolog 1 (Homo sapiens) (UniProt Q06609).
T1 sequence (whole entry): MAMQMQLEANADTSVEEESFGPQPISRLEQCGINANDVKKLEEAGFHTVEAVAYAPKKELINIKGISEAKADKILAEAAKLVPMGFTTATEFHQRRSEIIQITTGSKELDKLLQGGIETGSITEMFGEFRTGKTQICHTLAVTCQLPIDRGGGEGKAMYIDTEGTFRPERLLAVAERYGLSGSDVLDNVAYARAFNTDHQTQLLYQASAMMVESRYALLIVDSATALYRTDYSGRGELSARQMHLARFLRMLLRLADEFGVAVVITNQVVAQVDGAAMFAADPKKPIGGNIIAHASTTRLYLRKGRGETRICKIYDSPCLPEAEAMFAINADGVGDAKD
Description: Inhibition of RAD51 in human MDA-MB-231 cells assessed as reduction in DNA damage-induced RAD51 foci formation at 10 uM incubated for 16 hrs followed by 6-Gy gamma-irradiation measured after 6 hrs by immunofluoresent assay. Type of experiment: cell-based. Summed up: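 MDA-MB-231 cells given 10 μM compound, then 6 Gy irradiation; RAD51 foci scored by immunofluorescence, with the read-out taken as the ratio of RAD51-positive to γH2AX-positive cells.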

Experiment [4] deals with T1, DNA repair protein RAD51 homolog 1 (Homo sapiens). Description: Binding affinity to recombinant human RAD51 at 100 uM by SPR method. On the technique in general: Surface plasmon resonance follows binding to a sensor surface in real time, without labels.
Experiment [5] relates to MDA-MB-231. Description: Cytotoxicity against human MDA-MB-231 cells assessed as decrease in cell viability at 10 uM measured up to 120 hrs by CellTiter96 AQueous one solution cell proliferation assay. It counts as functional, cell-based. A digest of the protocol: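 MDA-MB-231 cells exposed to 10 μM compound with or without 6 Gy irradiation; proliferation followed over a 120 h time course and expressed as mean % proliferation from 3 independent experiments; area under the curve derived from the proliferation data.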

Structures are written as SMILES. Activity calls are given as the source filed them. The calls are words filed in the database; no cut-off is given here.

As usually defined, the IC50 is the concentration that inhibits the measured activity by half. Consider `O=c1c2ccccc2nc(/C=C/c2cccnc2)n1Cc1ccccc1`, for which the IC50 with MDA-MB-468 was found to be 10.2 µM; in the experiment on MDA-MB-436, 5.7 µM; with Hs-578T, 9.6 µM; in the experiment with SUM-159-PT, 84.1 µM; in the experiment with MCF-10A, 47.7 µM; in the experiment with BT-549 it was 35.4 µM. The 50% inhibitory concentration (IC50) is 89.1 µM with HCC1937 and 11.1 µM in the experiment with MDA-MB-231 [2]. In addition, in the experiment with MDA-MB-231 [1], the outcome was Active.

As to `O=c1c2ccccc2nc(/C=C/c2cccnc2)n1CC1CCCCC1`, in experiment [3], the inhibition result is “Active”.

With `O=c1c2ccccc2nc(/C=C/c2cccnc2)n1Cc1ccc(Cl)cc1`, the outcome (in [4]; with MDA-MB-231 [1]) was Active. In addition, the IC50 in the experiment on MDA-MB-468 was 5.7 µM; in the experiment with MDA-MB-436, 4.1 µM; in the experiment on Hs-578T it was 4.2 µM; in the experiment on SUM-159-PT, 5.5 µM; in the experiment with MCF-10A, 48.3 µM; in the experiment with BT-549 it was 6.4 µM. Besides, the IC50 was 13.7 µM with HCC1937 and 6.7 µM in the experiment on MDA-MB-231 [2]. Moreover, the result in the experiment with MDA-MB-231 [5] was inactive. Besides, the inhibition result in experiment [3] was “Active”.

For the origin of these results see ChEMBL document CHEMBL4020790, “Quinazolinone derivatives as inhibitors of homologous recombinase RAD51” (Bioorg Med Chem Lett, 2017).
